Screens: PubChem, The Scripps Research Institute Molecular Screening Center
OX1R antag-1 – blocks the human orexin 1 receptor; O43613; 330,000 tested, 0.43% active; AID 434989; inhibition, % at 5 µM; CHO/OX1R cells, Fluo-8 calcium fluorescence, orexin A;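 active = inhibition above its plate's threshold, mean inhibition of all tested compounds on the plate plus 3 SD, cut at about 37% in these data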;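 also: 0% = orexin A challenge wells and 100% = SB-334867-A antagonist wells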
Target sequence (O43613 whole entry, looked up): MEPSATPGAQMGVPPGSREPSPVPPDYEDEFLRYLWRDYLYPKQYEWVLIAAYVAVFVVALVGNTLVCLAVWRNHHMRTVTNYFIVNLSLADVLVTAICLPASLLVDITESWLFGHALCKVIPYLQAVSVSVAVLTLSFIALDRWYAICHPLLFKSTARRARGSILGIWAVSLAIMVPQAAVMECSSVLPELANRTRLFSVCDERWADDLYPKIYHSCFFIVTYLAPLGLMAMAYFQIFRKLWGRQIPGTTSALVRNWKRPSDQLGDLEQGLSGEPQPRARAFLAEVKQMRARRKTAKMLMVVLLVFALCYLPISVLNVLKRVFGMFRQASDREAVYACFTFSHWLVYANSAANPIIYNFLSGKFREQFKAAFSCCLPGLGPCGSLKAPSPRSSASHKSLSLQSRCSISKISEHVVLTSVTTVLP
OX1R antag-2 – blocks the human orexin 1 receptor | OX1R-expressing cells, FRET antagonist read-out | O43613 | 330,000 tested, 1.8% active | AID 485270 | inhibition, % at 6.6 µM; in the data active = inhibition mostly above about 38%, no sharp cut-off; inactive = mostly below about 40%;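 also: 0% = agonist challenge alone and 100% = reference antagonist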
TAAR1 antag – human TAAR1 antagonism; Q96RJ0; CHO RD-HGA16 TAAR1, Fluo-8 calcium fluorescence, antagonist; inhibition, % at 3 µM; 360,000 tested, 1.5% active; AID 624466;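 active = inhibition above a per-plate cutoff, the mean inhibition of test compounds on that plate plus 3 SD, cut at about 49% in these data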;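 also: 0% = DMSO plus EC80 beta-PEA response and 100% = DMSO alone without agonist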
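Test system: RD-HGA16 CHO cells with stable hTAAR1 and Gα16 / Probe or stimulus: EC80 β-phenethylamine stimulus / Times: seeding 17-24 h prior, 75-min 37 °C, 30-min RT dye loading / Detection: Fluo-8 calcium-sensitive fluorescence / Read-out basis: % inhibition scaled between DMSO and EC80 PEA controls / Repeats: singlicate, one well per test compound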
TAAR1 ag – human TAAR1 agonism; activation, % at 3 µM; Q96RJ0; CHO RD-HGA16 TAAR1, Fluo-8 calcium fluorescence; vehicle wells 0%, saturating PEA agonist 100%; 360,000 tested, 0.99% active; AID 624467;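 active = activation above the mean activation of all test compounds in the run plus 3 SD, cut at about 38% in these data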
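Test system: RD-HGA16 (CHO) cells co-expressing Gα16 and hTAAR1 | Doses: Single dose, 3 µM | Schedule: 17-24 h seeding, 75 min 37 °C dye, 30 min RT | Evaluation: % activation from peak over basal fluorescence ratio, DMSO-to-PEA scaled | Technique: Kinetic Fluo-8 calcium fluorescence | Benchmarks: Low control DMSO, high control PEA (EC100)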
GalR3 antagonist – human GalR3 antagonism; HEK293 GalR3-CNG cAMP membrane potential fluorescence; galR3 body fused to GalR1 C-terminus; inhibition, % at 3 µM; 360,000 tested, 0.44% active; AID 651719;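 active = inhibition above the screen-wide average plus 3 SD, cut at about 13% in these data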;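 also: forskolin and galanin both at EC90 stimulate the cells; cAMP rise reported by CNG channel membrane potential dye signal; 0% = forskolin plus galanin with DMSO and 100% = forskolin alone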
CHO parental Ca – signal in parental CHO cells, OX1R antagonist counter-screen; parental CHO-K1, ATP-induced calcium, Fluo-8 fluorescence; inhibition, % at 5.6 µM; 330,000 tested, 0.63% active;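 active = inhibition above that plate's mean sample inhibition plus 3 SD, cut at about 26% in these data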;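 also: 0% = ATP-challenged DMSO wells and 100% = DMSO wells without ATP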
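Material: Parental CHO cells | Reagent: ATP | Compound dosing: Single nominal dose of 5.6 µM per compound | Detection: Intracellular calcium via Fluo-8 no-wash fluorescent dye | Read-out: % inhibition of ATP-induced calcium mobilization | Benchmarks: Low control ATP plus DMSO, high control DMSO only | Replicates: Singlicate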
* = called active by the depositor; . = no result shown. An excerpt weighted towards active compounds, which were near 4.2% of everything screened.

SMILES	OX1R antag-1	OX1R antag-2	TAAR1 antag	TAAR1 ag	GalR3 antagonist	CHO parental Ca
O=C(c1cc2ccccc2o1)N1CCN(CCOc2ccccc2)CC1	.	.	-18	3	5	.
CCOC(=O)c1sc(NCc2ccco2)c(-c2nc3ccccc3s2)c1N	-20	17	7	-1	-2	-18
Cc1ccc2nc3c(cc(C(=O)NC4CCCC4)c(=N)n3CCCn3ccnc3)c(=O)n2c1	-1	84*	.	.	.	-7
Cc1ccc(NC(=O)CSc2nc(=O)n(Cc3ccncc3)c3c2CCC3)c(C)c1	-22	8	14	-1	-3	-34
COc1ccc(N2CCN(C(=S)Nc3ccccc3)CC2)cc1	-11	7	-1	1	-10	-5
CCOC(=O)c1cc2c(C)n(-c3ccc(C)cc3)c(C)c2ccc1=O	-13	41*	2	0	-7	-8
Cc1ccc(OCc2nnc(-c3ccc(Cl)cc3)o2)cc1	-8	16	-1	-3	-3	-2
O=C(N/N=C/c1cn(-c2cccs2)nc1-c1ccccc1)c1ccc(O)cc1	8	65*	26	0	-3	-24
O=CNc1cc(-c2ccsc2)cn2c(-c3ccccc3)cnc12	.	.	60*	8	-11	.
COc1cccc(-c2cnc3c(NC=O)cc(-c4ccc(N(C)C)cc4)cn23)c1	.	.	-14	2	-4	.
CCOC(=O)c1nc(C)n(-c2ccc([N+](=O)[O-])cc2)n1	-32	49*	-6	4	1	3
COc1ccc(NC(=O)c2c(C(F)(F)F)nn(C)c2SCc2ccccc2Cl)cc1	-20	6	24	8	-5	46*
N/C(=N\OC(=O)Oc1ccccc1)c1ccc([N+](=O)[O-])cc1	-7	67*	0	2	-4	4
O=c1[nH]cnc2ccc([N+](=O)[O-])cc12	0	52*	14	1	-3	5
COc1cccc(C(=O)Oc2cc3c4c(c2)C(C)=CC(C)(C)N4C(=O)C3=O)c1	21	22	24	-2	24*	16
O=C(COC(=O)c1cccc2c1C(=O)c1ccccc1C2=O)NC1CCCCC1	-20	22	49*	7	-3	-24
O=C(O)c1c[nH]c2c([N+](=O)[O-])cccc2c1=O	.	.	-6	0	-2	.
CCOc1ccccc1NC(=O)CSc1nc2cccnc2n1C	5	53*	17	6	-2	-6
CCOC(=O)c1ccc(NC(=O)CN(C)S(=O)(=O)c2ccc(OC)cc2)cc1	-15	13	26	14	1	-17
COc1n[nH]c2nncnc12	1	121*	-3	0	0	-5
O=C(N/N=C/c1ccc2ncccc2c1)c1cccc([N+](=O)[O-])c1	0	72*	7	-2	-8	-10
O=C(/C=C/c1cn(CC(O)CN2CCCCC2)c2ccccc12)c1ccccc1 (stereo unspecified)	.	.	-8	11	-9	.
Cc1nc(Cc2nnc(SCC(=O)N3CC(=O)Nc4ccccc43)o2)cs1	-10	5	-19	1	-2	-5
C=CCNc1nc(-c2cccc(OC)c2O)nc2ccccc12	-8	47*	26	17	-3	5
Cc1cccc(NC(=O)c2ccc([N+](=O)[O-])o2)c1C	-14	76*	-20	1	-3	-1
SMILES	OX1R antag-1	OX1R antag-2	TAAR1 antag	TAAR1 ag	GalR3 antagonist	CHO parental Ca
C=CCOC(=O)C1=C(C)NC(SCC(=O)Nc2nccs2)=C(C#N)C1c1ccc(Cl)cc1 (stereo unspecified)	-13	46	30	8	-6	-11
CCCc1cc(C(=O)N2CCCC(C(=O)c3ccc(Cl)cc3)C2)n(C)n1 (stereo unspecified)	-22	28	9	-1	-9	-14
COc1ccc(-c2cc(NC=O)c3ncc(-c4cccc(OC)c4)n3c2)cc1	.	.	59*	9	-5	.
CC1=Nc2ccccc2/C1=C/c1nc(-c2ccc(C)s2)oc1O	68*	16	54*	38*	-7	43*
CC(C)N1C(=O)S/C(=C/c2ccc(Sc3nc4ccccc4[nH]3)o2)C1=O	56*	54	32	13	-3	71*
Cc1cc(NC(=O)c2cccnc2Cl)ccc1NC(=O)c1cc2ccccc2o1	-22	2	24	40*	-9	-17
Cc1coc2c(C)c3oc(=O)c(CCC(=O)NCCCn4ccnc4)c(C)c3cc12	-9	21	-6	3	-6	-9
CC(=O)c1sc(NC(=O)C2CCN(c3ncnc4sc(C)c(C)c34)CC2)nc1-c1ccccc1	-30	8	1	0	-1	-32
Nc1ncnc(Nc2ccc(F)c(Cl)c2)n1	-5	7	-36	3	5	-15
Cc1cc(C)c2c(CC(=O)O)c(C)[nH]c2c1	-30	4	11	10	-2	-19
N#C/C(=C/c1ccc(O)c(O)c1)C(=O)NCc1ccc(Cl)cc1	11	20	6	48*	-6	-3
CCOC(=O)c1csc(-c2sccc2Br)n1	-11	45*	-52	3	9	-8
COc1ccc(NC(=O)c2ccc(CNS(=O)(=O)c3cccc(OC)c3)cc2)cc1	-3	22	7	13	-1	2
Cc1cccc(-c2noc(CN(C(=O)CCc3ccccc3)C(C)C)n2)c1	-21	13	-2	12	-6	42*
Cc1ccc(Cn2c(=N)c(C(=O)NCC3CCCO3)cc3c(=O)n4ccccc4nc32)cc1 (stereo unspecified)	-11	56*	6	-4	-8	-8
O=[N+]([O-])c1ccc2c(c1)C(=Nc1ccccc1)c1ccccc1-2	.	.	-21	1	-4	.
CCS(=O)(=O)Nc1ccc(C2=NN(C(=O)c3ccco3)C(c3cccs3)C2)cc1 (stereo unspecified)	-20	2	-44	-1	3	-6
COC(=O)C[C@H]1c2cc(C(F)(F)F)ccc2S(=O)(=O)N1c1ccc(N(C)C)cc1	-23	0	14	0	-1	-20
CN(CC(=O)Nc1cccc(F)c1)C(=O)c1ccccc1Sc1ccccc1C#N	14	33*	26	5	-1	-21
NC(=O)c1cccc(Nc2nc(C(N)C3CCCCC3)cs2)n1 (stereo unspecified)	.	.	-2	1	-3	.
O=C(O)CSCC(=O)Nc1ccc(-c2nc3ccccc3s2)cc1	-6	8	-30	7	-7	-18
COc1cccc(Nc2nc(C(N)c3ccccc3Cl)cs2)n1 (stereo unspecified)	.	.	19	23	-2	.
O=C(c1cc(COc2ccc(F)cc2Cl)on1)N1CCC(OCc2cccnc2)CC1	45*	57	-10	5	-2	61*
